Shown are actives, neighbours in structure and some others; about 2.1% of the full set was active somewhere.
MC4R ag barr – activates human MC4R beta-arrestin recruitment; P32245; U2OS MC4R beta-arrestin complementation, luminescence; percent of melanotan II response, DMSO zero; activation, % at 8.9 µM; 0.98% of 360,000 active;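 active means activation above a per-plate cutoff, the mean activation of sample wells on that plate plus 3 SD, cut at about 8% in these data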
Target sequence (P32245 whole entry, looked up): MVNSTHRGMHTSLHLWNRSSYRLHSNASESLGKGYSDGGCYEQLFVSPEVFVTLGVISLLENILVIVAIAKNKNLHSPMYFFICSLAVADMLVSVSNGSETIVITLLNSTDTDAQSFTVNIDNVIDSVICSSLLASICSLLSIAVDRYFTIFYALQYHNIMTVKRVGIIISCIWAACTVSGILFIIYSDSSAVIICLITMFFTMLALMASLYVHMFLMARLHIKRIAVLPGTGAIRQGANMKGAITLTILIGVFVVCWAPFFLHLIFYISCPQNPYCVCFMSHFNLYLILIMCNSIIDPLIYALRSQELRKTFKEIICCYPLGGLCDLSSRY
MC4R antagonist – antagonists of human melanocortin 4 receptor (MC4R); P32245; MC4R-expressing cells, MTII-stimulated cAMP, LANCE TR-FRET; inhibition, % at 6.5 µM; 0.48% of 360,000 active; AID 540295;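 active means inhibition above its plate's cutoff, the mean of tested wells on that plate plus 3 SD, cut at about 29% in these data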;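 further: 0% = Melanotan II alone and 100% = Melanotan II plus saturating MCL0020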
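Test system: U2OS cells stably expressing human melanocortin 4 receptor (MC4R); also added: Melanotan II challenge; compound: 6.5 µM single dose; timing: 30-min compound preincubation, 1-h Melanotan II challenge, 1-h detection, room temperature; signal: Eu-cAMP/anti-cAMP TR-FRET, emission 671 nm; repeats: one well per compound, no replicates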
F508del corr – CFTR F508del correction in bronchial cells; AID 720511; CFBE cells, YFP halide quenching; stimulated with forskolin plus potentiator P3; % fluorescence drop versus neutral controls; 0.36% of 350,000 active; activity (quench increase), % at 7.58 µM;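 active means mean added fluorescence quench of at least 8% versus neutral control, with both replicates also reaching 8%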;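 further: cells transiently co-express mutant CFTR-F508del with the halide-sensitive YFP; corrector assay measuring rescue of mutant channel to the surface after 24 h compound exposure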
SMARCA2 activ – activators of SMARCA2 function. activation, % at 9.1 µM. 1% of 370,000 active. MG213 cells, MMTV-luciferase reporter, dexamethasone, overnight. AID 652017; in the data active means activation above about 7.8%;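 further: 0% = vehicle wells and 100% = reference activator wells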
U2OS cAMP counter – counter-screen for MC4R antagonists: nonselective cAMP signaling inhibitors | shares compounds with MC4R antagonist | parental U2OS, forskolin cAMP, LANCE TR-FRET | inhibition, % at 6.5 µM | 26% of 1,600 active | AID 602193;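 active means mean inhibition over triplicates above the low-control well mean plus 3 SD, set per campaign, cut at about 13% in these data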;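 further: signal is single emission at 671 nm which falls as cellular cAMP rises; 0% = forskolin-stimulated wells and 100% = buffer without forskolin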
MC4R cAMP antag – human MC4R cAMP antagonism confirmation; 27% of 1,600 active; inhibition, % at 6.5 µM; MC4R-expressing cells, MTII-stimulated cAMP, TR-FRET; shares compounds with MC4R antagonist; in the data active means inhibition above about 29%;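 further: 0% = agonist stimulated wells alone and 100% = agonist stimulated wells plus saturating reference antagonist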
* = called active by the depositor.

Results for Cc1ccc(S(=O)(=O)N[C@@H]2CC[C@@H](CC(=O)NCCN3CCCCC3)O[C@H]2CO)cc1 ?
F508del corr: -0.7

Results for COc1ccc(S(=O)(=O)Nc2ccc3c(c2)C(=O)N([C@@H](C)CO)C[C@@H](C)[C@@H](CN(C)C(=O)Nc2ccc(F)cc2)O3)cc1 ?
F508del corr: 1.6

How did CCn1nc(C)c(C2C(C#N)=C(N)Oc3n[nH]c(C)c32)c1C (configuration not stated) do in these assays?
MC4R ag barr: 1.8; MC4R antagonist: 30.7*; F508del corr: -0.8; SMARCA2 activ: 0.2; U2OS cAMP counter: 2.3; MC4R cAMP antag: -0.4

What do the screens show for `O=C(O)c1cnn(-c2nc(-c3cccc([N+](=O)[O-])c3)cs2)c1C(F)(F)F`?
MC4R ag barr: 0.1; MC4R antagonist: 33.3*; F508del corr: -1.8; SMARCA2 activ: -1.0; U2OS cAMP counter: 1.4; MC4R cAMP antag: 2.6

What do the screens show for `COc1cc(NC(=O)c2cc3cccc(OC)c3o2)cc(C(=O)Nc2cccc(C(F)(F)F)c2)c1`?
MC4R ag barr: 0.0; MC4R antagonist: 33.4*; F508del corr: -0.2; SMARCA2 activ: -0.8; U2OS cAMP counter: 0.2; MC4R cAMP antag: -2.9

What do the screens show for `Cc1ccc(-c2nnnn2C2C/C(=N\NC(N)=S)C3OCC2O3)cc1` (configuration not stated)?
MC4R ag barr: 0.1; MC4R antagonist: 4.8; F508del corr: 1.3; SMARCA2 activ: 2.4

What do the screens show for `CC1=NOC(=O)/C1=C/c1ccc(-c2ccc(Cl)cc2)o1`?
MC4R ag barr: -3.0; MC4R antagonist: 62.9*; U2OS cAMP counter: 10.8; MC4R cAMP antag: 30.9*

How did COc1cccc(S(=O)(=O)N[C@H]2CC[C@H](CCn3cc(-c4ccccn4)nn3)O[C@H]2CO)c1 do in these assays?
F508del corr: 1.0

Results for Cc1cc(C)nc(Nc2nc(-c3ccccc3)cs2)n1 ?
MC4R ag barr: 0.0; MC4R antagonist: -3.1; F508del corr: 2.2; SMARCA2 activ: 4.4

How did O=C(C[C@@H]1CC[C@@H]2[C@H](COC[C@H](O)CN2Cc2nccs2)O1)NCc1ccc(F)cc1 do in these assays?
F508del corr: -3.9

Results for C[C@H]1CN([C@@H](C)CO)S(=O)(=O)c2ccc(/C=C/c3ccccc3)cc2O[C@H]1CN(C)Cc1ccccc1 ?
F508del corr: 8.0*

How did CCCNC(=O)Nc1ccc2c(c1)C(=O)N(C)[C@H]1CC[C@@H](CC(=O)NCc3ccccc3)O[C@@H]1CO2 do in these assays?
F508del corr: -0.8

How did CCOCCOC(=O)COc1ccc2c(=O)c(Oc3ccc(OC)cc3)coc2c1 do in these assays?
MC4R ag barr: -1.0; MC4R antagonist: 29.1*; F508del corr: -0.7; SMARCA2 activ: -1.6; U2OS cAMP counter: 24.4*; MC4R cAMP antag: 28.2

Results for Cc1cc(C)n(-c2nnc(Cl)c3ccccc23)n1 ?
MC4R ag barr: -4.6; MC4R antagonist: 37.1*; F508del corr: -0.3; SMARCA2 activ: 2.4; U2OS cAMP counter: 30.5*; MC4R cAMP antag: 45.6*

Results for CN1CCN(C(=O)C[C@H]2CC[C@H]3[C@@H](COC[C@H](O)CN3C(=O)Nc3ccc(Cl)cc3)O2)CC1 ?
F508del corr: 2.5

What do the screens show for `Cc1ccc(C)c(S(=O)(=O)NCC(=O)OCC(=O)Nc2sccc2C(N)=O)c1`?
MC4R ag barr: -1.2; MC4R antagonist: 49.0*; F508del corr: 0.5; SMARCA2 activ: -3.6; U2OS cAMP counter: 13.4*; MC4R cAMP antag: 32.9*

What do the screens show for `CCC(=O)N1C[C@@H](O)COC[C@H]2O[C@@H](CC(=O)NC)CC[C@@H]21`?
F508del corr: -1.3

What do the screens show for `Cc1ccc(S(=O)(=O)N2CCCCC2)cc1NC(=O)COC(=O)c1cc[n+]([O-])cc1`?
MC4R ag barr: 1.6; MC4R antagonist: 29.1*; SMARCA2 activ: 0.5; U2OS cAMP counter: 2.6; MC4R cAMP antag: -4.3

How did CCOC(=O)c1sc(NC(=O)CCc2ccc(OC)cc2)nc1C do in these assays?
MC4R ag barr: 1.6; MC4R antagonist: 49.9*; F508del corr: -2.6; SMARCA2 activ: -1.8; U2OS cAMP counter: 0.6; MC4R cAMP antag: 15.6

How did CSc1nc(-c2cccs2)c(C#N)c(=O)[nH]1 do in these assays?
MC4R ag barr: -1.4; MC4R antagonist: 45.0*; F508del corr: 0.8; SMARCA2 activ: -1.1; U2OS cAMP counter: 43.1*; MC4R cAMP antag: 84.8*

What do the screens show for `Cc1ccc(Cl)cc1NC(=S)N1CCC(c2ccccc2)C1` (configuration not stated)?
MC4R ag barr: -0.8; MC4R antagonist: 30.5*; F508del corr: 1.0; SMARCA2 activ: -1.6; U2OS cAMP counter: -1.1; MC4R cAMP antag: -4.5

Results for CCNC(=O)CC1C(=O)N(C)C(=S)N1NC(=O)c1ccc(Cl)cc1 (configuration not stated) ?
MC4R ag barr: 0.4; MC4R antagonist: 4.7; SMARCA2 activ: 2.8

Results for O=C(CN1C(=O)NC2(CCCC2)C1=O)OCc1ccc(Br)cc1 ?
MC4R ag barr: -3.5; MC4R antagonist: 3.4; F508del corr: -3.2; SMARCA2 activ: -1.6

Results for COC(=O)c1c(NC(=O)CC2SCC(C(=O)OC)NC2=O)sc2c1CCCC2 (configuration not stated) ?
MC4R ag barr: 1.2; MC4R antagonist: 29.2*; SMARCA2 activ: -0.1; U2OS cAMP counter: 10.1; MC4R cAMP antag: 31.6*

Results for S=c1[nH]ccc2ccccc12 ?
MC4R ag barr: -2.3; MC4R antagonist: 28.9*; F508del corr: 1.3; SMARCA2 activ: -3.5; U2OS cAMP counter: -3.2; MC4R cAMP antag: -0.3

What do the screens show for `COc1ccc(/C=N/NC(=O)CCn2c3ccccc3c3ccccc32)cc1OC`?
MC4R ag barr: 1.2; MC4R antagonist: 29.2*; SMARCA2 activ: 1.7; U2OS cAMP counter: -3.6; MC4R cAMP antag: -17.7

Results for COc1ccc(NC(=S)N2CCC(c3ccccc3)C2)cc1 (configuration not stated) ?
MC4R ag barr: -0.7; MC4R antagonist: 2.5; SMARCA2 activ: 6.3

What do the screens show for `Cc1cc(C)cc(-n2c(SCC(=O)Nc3cccc(S(=O)(=O)NC4=NCCCCC4)c3)nc3ccccc3c2=O)c1`?
MC4R ag barr: 1.6; MC4R antagonist: 28.9*; SMARCA2 activ: -1.6; U2OS cAMP counter: 1.7; MC4R cAMP antag: 4.3

Results for C[C@@H]1CCCCO[C@@H](CN(C)C(=O)NC2CCCCC2)[C@H](C)CN([C@@H](C)CO)C(=O)c2cc(NS(=O)(=O)c3ccc(F)cc3)ccc2O1 ?
F508del corr: -0.1

Screening data deposited in PubChem BioAssay by several laboratories.
